Experimental data taken from ChEMBL document CHEMBL1125595 (1991).
Values after ≈ are worked out from the molar mass of the structure shown.

Experiments:
[1] = tested on: MRC5; test: Antiviral activity determined by plaque reduction assay of HCMV (AD-169) in MRC-5 cells; assay type: functional; conditions: Homo sapiens, read-out: ID50 (the source's name)
Procedure, shortened: (§1)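 Plaque reduction assay: HSV strains in Vero cells and HCMV in MRC-5 cells. ID50 is the dose giving a 50% fall in plaque numbers relative to untreated controls.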

[2] = tested on: Vero; test: Anticellular activity was determined by cell proliferation assay in vero cells.; conditions: Chlorocebus sabaeus, read-out: ID50 (the source's name)
[3] = tested on: Vero; test: Antiviral activity determined by plaque reduction assay of HSV-2 (G) in vero cells; assay type: functional; conditions: Chlorocebus sabaeus, read-out: ID50 (the source's name); procedure, shortened: as §1
[4] = tested on: Vero; test: Antiviral activity determined by plaque reduction assay of HSV-1 (BWS) in vero cells; assay type: functional; conditions: Chlorocebus sabaeus, read-out: ID50 (the source's name); procedure, shortened: as §1
[5] = tested on: Mus musculus; test: Compound tested for its effect on mean survival time in mice against HSV-1(BWS) at a dose of 300 mg/kg.; assay type: functional
Procedure, shortened: (§2)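 Female Swiss-Webster mice of about 20 g were infected intraperitoneally with 5 × 10^4 PFU HSV-1 (BWS). Compound was given intraperitoneally twice daily for 5 consecutive days, starting 3 h postinfection. A saline placebo group served as control. Deaths were recorded for 21 days, and survivors and mean survival time in days were taken at the day-21 endpoint.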

[6] = tested on: Mus musculus; test: Antiviral activity in terms of percentage survival at a dose of 300 mg/kg after intraperitoneal inoculation of HSV-1(BWS) in mice (6/7); assay type: functional; conditions: ip; procedure, shortened: as §2
[7] = tested on: Mus musculus; test: Antiviral activity in terms of percentage survival at a dose of 100 mg/kg after intraperitoneal inoculation of HSV-1(BWS) in mice (7/10); assay type: functional; conditions: ip; procedure, shortened: as §2
[8] = tested on: Mus musculus; test: Compound tested for its effect on mean survival time in mice against HSV-1(BWS) at a dose of 100 mg/kg.; assay type: functional; procedure, shortened: as §2
[9] = tested on: Mus musculus; test: Antiviral activity in terms of percentage survival at a dose of 300 mg/kg after intraperitoneal inoculation of HSV-1(BWS) in mice (10/10); assay type: functional; conditions: ip; procedure, shortened: as §2
[10] = tested on: Mus musculus; test: Antiviral activity in terms of percentage survival at a dose of 100 mg/kg after intraperitoneal inoculation of HSV-1(BWS) in mice (9/10); assay type: functional; conditions: ip; procedure, shortened: as §2

Compound | IC50 [1] [µg/mL] | IC50 [2] [µg/mL] | IC50 [3] [µg/mL] | IC50 [4] [µg/mL] | MST [5] [days] | survival at 300 mg/kg [6] [%] | survival at 100 mg/kg [7] [%] | MST [8] [days] | survival at 300 mg/kg [9] [%] | survival at 100 mg/kg [10] [%]
N.Nc1nc(O)c2ncn(CC(CO)CCP(=O)(O)O)c2n1 (configuration not stated) | > 100 | > 100 | > 100 | – | – | – | – | – | – | –
N.Nc1ccn(CC(CO)CCP(=O)(O)O)c(=O)n1 (configuration not stated) | > 100 | > 100 | > 100 | – | – | – | – | – | – | –
Nc1nc(O)c2ncn(COC(CO)OCP(=O)([O-])[O-])c2n1.[Na+].[Na+] (configuration not stated) | 0.9 | > 100 | 8.2 | 3.3 | – | – | – | – | – | –
COC(CO)OCn1cnc2c(O)nc(N)nc21 (configuration not stated) | > 100 | > 100 | > 100 | > 100 | – | – | – | – | – | –
Nc1ccn(COCOCP(=O)([O-])[O-])c(=O)n1.[Na+].[Na+] | > 100 | > 100 | > 100 | > 100 | – | – | – | – | – | –
Cc1cn(COCOCP(=O)([O-])[O-])c(=O)[nH]c1=O.[Na+].[Na+] | > 100 | > 100 | > 100 | > 100 | – | – | – | – | – | –
N.Nc1ncnc2c1ncn2CC(CO)CCP(=O)(O)O (configuration not stated) | > 100 | > 100 | > 100 | – | – | – | – | – | – | –
Nc1ncnc2c1ncn2COCOCP(=O)([O-])[O-].[Na+].[Na+] | > 100 | > 100 | > 100 | > 100 | – | – | – | – | – | –
Nc1nc2c(ncn2COCCO)c(=O)[nH]1 [ACYCLOVIR] | 38.4 (≈ 171 µM) | > 100 | 2.4 (≈ 10.7 µM) | 0.5 (≈ 2.22 µM) | 20 | 86 | 70 | – | – | –
Nc1nc(O)c2ncn(COCOCP(=O)([O-])[O-])c2n1.[Na+].[Na+] | 5 | > 100 | 11 | 2.6 | 21 | – | – | 20.4 | 100 | 90
CC(OCn1cnc2c(O)nc(N)nc21)OCP(=O)(O)O (configuration not stated) | > 100 | > 100 | > 100 | > 100 | – | – | – | – | – | –
Nc1nc2c(ncn2CCOCP(=O)(O)O)c(=O)[nH]1 [GS-438] | 0.04 (≈ 0.138 µM) | 5 (≈ 17.3 µM) | 0.69 (≈ 2.39 µM) | 0.08 (≈ 0.277 µM) | – | – | – | – | – | –
